The values that follow come from publication PMC4030725 (Molecular pharmaceutics, 2013).

The test system of one series is UGT1A9. Particulars: cited from earlier work.
Another series concerns the target T1, BCRP (Homo sapiens, UniProt Q9UNQ0).
T1 sequence (Q9UNQ0 1-655): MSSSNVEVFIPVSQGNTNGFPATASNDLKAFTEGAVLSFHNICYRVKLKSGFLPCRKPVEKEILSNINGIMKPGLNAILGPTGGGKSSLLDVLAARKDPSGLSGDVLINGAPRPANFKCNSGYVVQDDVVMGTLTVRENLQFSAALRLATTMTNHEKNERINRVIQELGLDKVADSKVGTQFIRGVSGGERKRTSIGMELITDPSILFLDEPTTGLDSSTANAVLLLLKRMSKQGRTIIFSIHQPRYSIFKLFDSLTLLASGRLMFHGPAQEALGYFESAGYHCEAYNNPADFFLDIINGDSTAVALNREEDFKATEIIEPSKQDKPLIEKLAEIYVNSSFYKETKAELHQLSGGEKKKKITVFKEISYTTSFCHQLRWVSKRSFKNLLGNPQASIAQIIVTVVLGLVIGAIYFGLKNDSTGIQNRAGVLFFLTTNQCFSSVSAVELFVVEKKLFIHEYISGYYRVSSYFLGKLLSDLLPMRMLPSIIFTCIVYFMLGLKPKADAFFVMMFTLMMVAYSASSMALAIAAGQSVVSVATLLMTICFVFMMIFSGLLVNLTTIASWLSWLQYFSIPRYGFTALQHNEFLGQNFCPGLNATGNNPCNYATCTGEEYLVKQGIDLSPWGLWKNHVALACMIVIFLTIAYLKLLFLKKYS
Nature of the series: BCRP-mediated efflux of flavone glucuronides from HeLa-UGT1A9 cells. The class given is in vitro ADME. As to conditions: for Log(CLint) / Vmax: BCRP-mediated glucuronide efflux, HeLa-UGT1A9 cells; for Km: efflux kinetic parameter Km, HeLa-UGT1A9 cells (Table 2, unit inferred). In a few lines:
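HeLa cells stably expressing UGT1A9 were used 3 days post-seeding and washed twice with 37°C HBSS (pH 7.4). They were loaded at 37°C with a mono- or dihydroxyflavone aglycone in HBSS, diluted from a 100X DMSO/methanol (1:4) stock. Medium was sampled within the linear time range, quenched with acetonitrile/acetic acid and analysed by UPLC-DAD. Rates (pmol/min/mg protein) were fitted against intracellular glucuronide concentration; CLint = Vmax/Km. n=3.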

Series [1] has as its system HeLa-UGT1A9 cells. The class given is in vitro ADME, human. Particulars: end of experiment. In a few lines:
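After the efflux incubation, cells were washed twice with ice-cold HBSS, collected in HBSS and sonicated for 30 min at 4°C. Lysates were centrifuged at 15,500 rpm for 20 min. Supernatant was mixed with acetonitrile/acetic acid stop solution and glucuronides were quantified by UPLC-DAD. Protein was measured by assay kit against a BSA standard, and concentration was calculated assuming a cell volume of 4 μl/mg protein. n=3.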

The test system of series [2] is HeLa-UGT1A9 cells. Nature of the series: Fraction metabolized. It counts as in vitro ADME, human. Particulars: six DHFs compared at five loading concentrations (Fig. 8A).
Series [3] concerns the target T2, Human BCRP (Arg482) membrane vesicles (Homo sapiens, UniProt Q9UNQ0).
T2 sequence (Q9UNQ0 1-655): T1 sequence (Q9UNQ0 1-655)
Description: Vesicular transport of HF glucuronides in BCRP-overexpressing membrane vesicles. It counts as in vitro ADME. Particulars: for difference in Km between membrane vesicles and HeLa-UGT1A9 cells: BCRP vesicles vs HeLa-UGT1A9 cells; for Km: efflux kinetic parameter Km, BCRP membrane vesicles (Table 2, unit inferred). In a few lines: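 Inside-out human BCRP (Arg482) membrane vesicles were incubated with glucuronide substrate and 5 mM ATP, or AMP as control, in 10 mM MgCl₂/10 mM Tris-HCl (pH 7.4). The reaction was stopped with cold buffer, followed by rapid filtration through glass-fibre filters and ice-cold washes. Filters were extracted in 50% methanol with sonication, centrifuged and analysed by UPLC. ATP-dependent transport was taken as ATP minus AMP values.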

Setting [4] is: UGT1A9-mediated glucuronidation of the aglycone, ref Wu and Hu [37].
Setting [5] is: loading aglycone concentration 0.3125 μM.
Where [6] appears, read: loading aglycone concentration 0.625 μM.
The mark [7] stands for this setting: loading aglycone concentration 1.25 μM.
Setting [8] is: loading aglycone concentration 2.5 μM.
The mark [9] stands for this setting: loading aglycone concentration 5 μM.
Where [10] appears, read: loading aglycone concentration 10 μM.
Setting [11] is: loading aglycone concentration 15 μM.
[12] abbreviates: loading aglycone concentration 20 μM.

Like-named read-outs stand apart in the source and are kept apart here.

As for `O=c1cc(-c2ccccc2O)oc2ccccc12` [2′HF, 2′-Hydroxyflavone], in the series on UGT1A9 (setting [4]), the Km is 0.4 µM, the “Log(CLint)′” value is given as 2.27 and the “Vmax′” value is given as 74.4 pmol/mg/min.
In the case of `O=c1c(O)c(-c2ccccc2O)oc2ccccc12` [3,2′DHF, 3,2′-Dihydroxyflavone], in the series on UGT1A9 (setting [4]), the Km is 0.67 µM, the “Log(CLint)′” value is listed as 1.89 and the “Vmax′” value is 52 pmol/mg/min.
Regarding `O=c1c(O)c(-c2cccc(O)c2)oc2ccccc12` [3,3′ DHF, 3,3′-Dihydroxyflavone], in the series on UGT1A9 (setting [4]), the Km is 0.11 µM, the “Log(CLint)′” value is on record as 4.44 and the “Vmax′” value was 3100 pmol/mg/min.
Regarding `O=c1c(O)c(-c2ccc(O)cc2)oc2ccccc12` [3,4′DHF, 3,4′-Dihydroxyflavone], in the series on UGT1A9 (setting [4]), the Km is 0.13 µM and the “Vmax′” value is on record as 1800 pmol/mg/min.
As to `O=C(O)[C@H]1O[C@@H](Oc2c(-c3ccc(O)cc3)oc3ccccc3c2=O)[C@H](O)[C@@H](O)[C@@H]1O` [3,4′DHF-3-O-G], the “Log(CLint)” value on BCRP worked out at 0.38. Besides, on BCRP, the Vmax was 86.0 ± 5.4 pmol/mg/min. The figures for the “Intracellular Con. of DHFs-3-O-G” value in the series with HeLa-UGT1A9 cells [1] (setting [5]) and with HeLa-UGT1A9 cells [1] (setting [6]) were 2.67 ± 0.09 µM and 14.27 ± 2.00 µM, respectively. The “Intracellular Con. of HFs-G or DHFs-3-O-G” value with HeLa-UGT1A9 cells [1] (setting [7]) was 71.15 ± 6.11 µM; in the series with HeLa-UGT1A9 cells [1] (setting [8]), 241.60 ± 26.10 µM; in the series with HeLa-UGT1A9 cells [1] (setting [9]), 645.32 ± 5.81 µM; with HeLa-UGT1A9 cells [1] (setting [10]) it was 715.62 ± 31.7 µM.
Regarding `O=c1c(O)c(-c2ccccc2)oc2cccc(O)c12` [3,5 DHF, 3,5-Dihydroxyflavone], the fmet entry in the series on HeLa-UGT1A9 cells [2] was “least sensitive to the rising concentration”. In the series on UGT1A9 (setting [4]), the Km is 0.25 µM, the “Log(CLint)′” value is 3.88 and the “Vmax′” value is recorded as 1900 pmol/mg/min.
As to `O=C(O)[C@H]1O[C@@H](Oc2c(-c3ccccc3)oc3cccc(O)c3c2=O)[C@H](O)[C@@H](O)[C@@H]1O` [3,5DHF-3-O-G], at BCRP, the “Log(CLint)” value came to 0.72. On BCRP, the Vmax is 67.3 ± 6.2 pmol/mg/min. For the same compound, the “Intracellular Con. of DHFs-3-O-G” value with HeLa-UGT1A9 cells [1] (setting [5]) was 2.28 ± 0.68 µM; in the series with HeLa-UGT1A9 cells [1] (setting [6]) it was 4.82 ± 0.02 µM. Moreover, the “Intracellular Con. of HFs-G or DHFs-3-O-G” value in the series on HeLa-UGT1A9 cells [1] (setting [7]) is 14.70 ± 2.60 µM; with HeLa-UGT1A9 cells [1] (setting [8]), 53.48 ± 3.45 µM; with HeLa-UGT1A9 cells [1] (setting [9]), 242.98 ± 9.46 µM; in the series on HeLa-UGT1A9 cells [1] (setting [10]) it was 416.65 ± 12.34 µM.
For `O=c1c(O)c(-c2ccccc2)oc2ccc(O)cc12` [3,6DHF, 3,6-Dihydroxyflavone], the fmet result with HeLa-UGT1A9 cells [2] was “highest fmet value at all tested concentration”. In addition, in the series with UGT1A9 (setting [4]), the Km is 0.62 µM, the “Log(CLint)′” value is on record as 4.34 and the “Vmax′” value is 13000 pmol/mg/min.
For `O=c1c(O)c(-c2ccccc2)oc2cc(O)ccc12` [3,7DHF(3-OH), 3,7-Dihydroxyflavone], in the series on UGT1A9 (setting [4]), the Km was 0.22 µM, the “Log(CLint)′” value is given as 4.32 and the “Vmax′” value is on record as 4600 pmol/mg/min.
Take `O=c1c(O)c(-c2ccccc2)oc2ccccc12` [3HF, 3-Hydroxyflavone]: in the series with UGT1A9 (setting [4]), the Km was 0.3 µM, the “Log(CLint)′” value is 3.84 and the “Vmax′” value is recorded as 2100 pmol/mg/min.
In the case of `O=C(O)[C@H]1O[C@@H](Oc2c(-c3ccccc3)oc3ccccc3c2=O)[C@H](O)[C@@H](O)[C@@H]1O` [3HF-G], the “Log(CLint)” value at BCRP stood at 1.23. In addition, the Vmax on BCRP turned out to be 165.6 ± 10.1 pmol/mg/min. Also, the Km on BCRP worked out at 9.7 µM; in series [3], 29 µM. In addition, in series [3], the “difference in Km between membrane vesicles and HeLa-UGT1A9 cells” value is “approximately 3 fold”. For the same compound, the “Intracellular Con. of HFs-G or DHFs-3-O-G” value in the series with HeLa-UGT1A9 cells [1] (setting [7]) worked out at 7.14 ± 3.02 µM; in the series with HeLa-UGT1A9 cells [1] (setting [8]) it was 38.56 ± 8.36 µM; in the series with HeLa-UGT1A9 cells [1] (setting [9]), 206.98 ± 12.39 µM; in the series on HeLa-UGT1A9 cells [1] (setting [10]), 335.57 ± 41.55 µM. Also, the “Intracellular Con. of HFs-G” value was 356.82 ± 94.04 µM in the series with HeLa-UGT1A9 cells [1] (setting [11]) and 280.60 ± 28.78 µM with HeLa-UGT1A9 cells [1] (setting [12]).
Consider `O=c1cc(-c2cccc(O)c2)oc2ccccc12` [3′HF, 3′-Hydroxyflavone], for which, in the series on UGT1A9 (setting [4]), the Km is 2.02 µM, the “Log(CLint)′” value is listed as 2.66 and the “Vmax′” value is reported as 926 pmol/mg/min.
As to `O=c1cc(-c2ccc(O)cc2)oc2ccccc12` [4′HF, 4′-Hydroxyflavone], in the series on UGT1A9 (setting [4]), the Km is 1.46 µM, the “Log(CLint)′” value was 1.83 and the “Vmax′” value is 98.7 pmol/mg/min.
Take `O=c1cc(-c2ccccc2)oc2cccc(O)c12` [5HF, 5-Hydroxyflavone]: the “Vmax′” value in the series with UGT1A9 (setting [4]) is listed as 118 pmol/mg/min. Also, in the series on UGT1A9, the “CLint′(Vmax′/ Km′)” value was 123 µL/min/mg, the Km is 0.96 µM and the “Log(CLint)′” value is on record as 2.09.
In the case of `O=C(O)[C@H]1O[C@@H](Oc2cccc3oc(-c4ccccc4)cc(=O)c23)[C@H](O)[C@@H](O)[C@@H]1O` [5HF-G], the “Log(CLint)” value on BCRP stood at 0.77. Further, the Vmax on BCRP stood at 283.4 ± 20.0 pmol/mg/min. Moreover, the Km on BCRP amounted to 48.5 µM; in series [3], 2.9 µM. Also, in series [3], the “difference in Km between membrane vesicles and HeLa-UGT1A9 cells” value is recorded as above 10 fold. Besides, the “Intracellular Con. of HFs-G or DHFs-3-O-G” value worked out at 31.03 ± 0.44 µM with HeLa-UGT1A9 cells [1] (setting [7]), 47.98 ± 3.91 µM in the series with HeLa-UGT1A9 cells [1] (setting [8]), 72.86 ± 2.26 µM in the series with HeLa-UGT1A9 cells [1] (setting [9]) and 94.74 ± 11.70 µM in the series with HeLa-UGT1A9 cells [1] (setting [10]). For the same compound, the “Intracellular Con. of HFs-G” value in the series with HeLa-UGT1A9 cells [1] (setting [11]) was determined as 18.32 ± 6.47 µM; in the series on HeLa-UGT1A9 cells [1] (setting [12]), 235.51 ± 14.96 µM.
Turning to `O=c1cc(-c2ccccc2)oc2ccc(O)cc12` [6HF, 6-Hydroxyflavone], in the series on UGT1A9 (setting [4]), the Km was 2.27 µM, the “Log(CLint)′” value is listed as 1.53 and the “Vmax′” value is 76.1 pmol/mg/min.
In the case of `O=c1cc(-c2ccccc2)oc2cc(O)ccc12` [7HF, 7-Hydroxyflavone], in the series on UGT1A9 (setting [4]), the Km is 3.59 µM, the “Log(CLint)′” value is listed as 3.13 and the “Vmax′” value is 4895 pmol/mg/min.

The Km is the substrate concentration at which the rate is half of its maximum. The term Vmax denotes the top rate of the reaction or transport when substrate is in excess.
